ChEMBL document CHEMBL3769383, “Cefsulodin Inspired Potent and Selective Inhibitors of mPTPB, a Virulent Phosphatase from Mycobacterium tuberculosis” (ACS Med Chem Lett, 2015)
Activity calls are given as the source filed them. The calls are words filed in the database; no cut-off is given here.

What was measured:
[1] = Inhibition of Mycobacterium tuberculosis PTPB expressed in Escherichia coli BL21/DE3 cells using pNPP as substrate after 5 mins by spectrophotometry
[2] = test system: BL21-DE3; test: Potency index, ratio of SPAA IC50 to compound IC50 for Mycobacterium tuberculosis PTPB expressed in Escherichia coli BL21/DE3 cells
[3] = Inhibition of Mycobacterium tuberculosis PTPB
[4] = test system: BL21-DE3; test: Inhibition of Mycobacterium tuberculosis PTPB expressed in Escherichia coli BL21/DE3 cells using pNPP as substrate at 200 uM after 5 mins by spectrophotometry
Method in brief: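 Single-point screen: the test compound is present at 200 μM in the assay (a compound concentration, not a substrate level). The read-out is phosphatase-catalysed hydrolysis of para-nitrophenyl phosphate.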

For O=C(C(c1ccccc1)S(=O)(=O)O)N1CCC(Cc2ccccc2)CC1 (racemic), which IC50 [1] is on record?
The IC50 was 0.04 µM.

What does the source list for O=C(C(c1ccccc1)S(=O)(=O)O)N1CCCCC1 (racemic)?
Ratio IC50 [2]: 180; IC50 [1]: 0.95 µM

With NC(=O)c1cc[n+](CC2=C(C(=O)O)N3C(=O)[C@@H](NC(=O)[C@@H](c4ccccc4)S(=O)(=O)[O-])[C@H]3SC2)cc1 [CEFSULODIN SODIUM] as the compound, how does the IC50 [3] read?
Its IC50 is 16 µM.

With CCCNC(=O)C(c1ccccc1)S(=O)(=O)O (racemic) as the compound, how does the Ratio IC50 [2] read?
Its Ratio IC50 is 11.

And the IC50 [1]?
Its IC50 is 16 µM.

For CC(=O)OCC1=C(C(=O)O)N2C(=O)[C@@H](N)[C@H]2SC1, which inhibition [4] is on record?
Its inhibition is “inactive”.

With O=C(NC1CC1)C(c1ccccc1)S(=O)(=O)O (racemic) as the compound, how does the Ratio IC50 [2] read?
The Ratio IC50 was 32.

And the IC50 [1]?
The IC50 was 5.6 µM.
